Measured values pooled from the literature.
Protocols differ between the studies behind these lines. ≈ marks a conversion by molar mass, not a printed value.

SMILES | organism | assay | test system | setting | endpoint | result
O=[N+]([O-])c1cc2cc3ccc4oc([N+](=O)[O-])cc4c3cc2o1 | Mycolicibacterium smegmatis | microbial growth, resazurin | MC^2155 | – | MIC90 | 4 µg/mL (≈ 13.4 µM)
Cc1c2ccncc2c(C)c2c1[nH]c1ccccc12 | Mycolicibacterium smegmatis | microbial killing, resazurin | – | – | MBC | 87.1 µM (≈ 21.5 µg/mL)
CC(C)[C@H](N)C(=O)OCCCCCn1cnc2nc(NCc3ccc(Cl)c(Cl)c3)[nH]c(=O)c21 | Lacticaseibacillus casei | microbial growth, agar dilution | – | 48 h | MIC | > 32 µg/mL
CC(C)=CCC/C(C)=C/CNCCNC1C2CC3CC(C2)CC1C3 (centres unmarked) | Mycolicibacterium smegmatis | microbial growth | – | 48 h | IC50 | 2400 nM
CCCCCOc1ccc(-c2cc(-c3ccc(C(=O)N[C@H]4C[C@@H](O)[C@@H](O)NC(=O)[C@@H]5[C@@H](O)[C@@H](C)CN5C(=O)[C@H]([C@H](O)CC(N)=O)NC(=O)[C@H]([C@H](O)[C@@H](O)c5ccc(O)c(OS(=O)(=O)O)c5)NC(=O)[C@@H]5C[C@@H](O)CN5C(=O)[C@H]([C@@H](C)O)NC4=O)cc3)no2)cc1 | Candida tropicalis | biofilm formation | – | 16 µg/mL | inhibition | 28%
O=C1C2CC3CC(C2)CC1C3 | Mycolicibacterium smegmatis | microbial growth | – | 48 h | IC50 | > 500000 nM
COc1ccc2c(ccc3oc([N+](=O)[O-])c(C)c32)c1 | Mycolicibacterium smegmatis | microbial growth, resazurin | MC^2155 | – | MIC90 | > 32 µg/mL
Cn1cnc2nc(NCc3ccc(Cl)c(Cl)c3)[nH]c(=O)c21 | Lacticaseibacillus casei | microbial growth, agar dilution | – | 48 h | MIC | 32 µg/mL (≈ 98.7 µM)
